Sampled rows, rich in hits. Any-hit rate of the full collection: about 8.9%.
bCat nuc transl: beta-catenin nuclear translocation modulation; HeLa beta-catenin nuclear translocation, immunofluorescence imaging; nuclear translocation activity, % at 5 µM; hit rate 0.3% among 190,000; AID 1665;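 active = nuclear translocation activity above 50% at 5 µM, with a well cell count of 50 or more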;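 note: per-cell ratio of nuclear to cytoplasmic median beta-catenin stain intensity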
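Signal – beta-catenin immunofluorescence imaging with DAPI · Test system – human HeLa cell line · Dosing – 5 µM primary single dose, 0.1% DMSO, 0.02–20 µM confirmation series · Measure – % activation, nuclear-to-cytoplasmic median beta-catenin signal ratio per cell · Incubation – 24 h compound exposure at 37°C, 5% CO2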
Dynein transport: dynein cargo transport inhibition; hit rate 0.47% among 220,000; AID 1381; z-score, hits read low; 3617.4 mouse cells, GR-EGFP nuclear translocation imaging; test concentration mostly 20 µM; stimulated with dexamethasone, 1 µM; active compounds read low;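 active = plate z-score of nuclear minus cytoplasmic receptor signal below a set negative limit, without overly bright fluorescence or cell loss, cut at about -3.5 in these data, passing the limit was not always enough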;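 note: z-score of nuclear minus cytoplasmic ring GR-EGFP intensity difference per well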
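medium = tetracycline-free induction medium containing charcoal-stripped FBS | also added = 1.0 µM final dexamethasone stimulus | schedule = 48 h induction, 1 h compound, 30 min dex at 37 °C | technique = fixed, Hoechst-stained cells imaged at 10x for EGFP | measure = GR-EGFP nuclear translocation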
MT stabilize HCS: stabilizes microtubules in HeLa cells. % tubulin-high responders, % at 10 µM. hit rate 0.83% among 200,000. HeLa tubulin immunostaining HCS, 24 h; share of cells brighter than vehicle mean+2SD;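 active = plate Z-score above 3 for both tubulin-high and condensed-nucleus cell shares, with cell loss under 80%, at 10 µM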;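 note: anti alpha tubulin signal scored within the nucleus-defined area of each cell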
L major viab: Leishmania major promastigote growth inhibition; Leishmania major promastigotes, resazurin fluorescence viability; inhibition, % at 10 µM; hit rate 9% among 200,000; in the data active = inhibition above about 50%;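 note: promastigotes grown with compound for 44 hours at 28 °C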
HSV augment: HSV replication enhancement; HSV replication augmentation in cells, fold increase; maximum fold increase; hit rate 0.005% among 220,000; AID 1956; in the data active = maximum fold increase above about 1.5; tested in PC3 cells
Hits are given with their value; 0 = inactive; ? = inconclusive; - = no result given.

SMILES	bCat nuc transl	Dynein transport	MT stabilize HCS	L major viab	HSV augment
CCOC(=O)c1sc(Nc2ccc(OCC)cc2)nc1C	0	0	0	0	0
CCOc1ccccc1C1C(C#N)=C(N)Oc2cc(N)ccc21 (stereo not given)	-	0	0	0	0
CC(C)N(Cc1ccccc1)C(=O)Cn1c(=O)cnc2ccccc21	0	0	-	-	0
CCc1nnc(NC(=O)c2cccc(C(=O)Nc3nnc(CC)s3)n2)s1	0	0	0	99.4	0
CN(Cc1cc(=O)n2ccsc2n1)Cc1nc2ccccc2c(=O)[nH]1	0	0	0	0	0
O=C(/C=C/c1cccc([N+](=O)[O-])c1)NC(=S)Nc1cccc(NC(=O)c2ccccc2Cl)c1	0	0	0	0	0
O=C(C1=C[C@H](C2CC2)C[C@H](OCCCCO)O1)N1CCN(Cc2ccccc2)CC1	0	0	0	0	0
CCOC(=O)C1(Cc2cccc(OC)c2)CCCN(Cc2nccn2CC)C1 (stereo not given)	0	0	0	0	0
COc1ccc(CNC(=O)COC(=O)c2cncc(Br)c2)cc1	0	0	0	0	0
COc1cccc(NC(=S)N(CCCN2CCC(C)CC2)Cc2cccs2)c1	0	0	0	68	0
COC1=C/C(=C/c2c(N)n3nc(-c4ccc(C)cc4)sc3nc2=O)C=CC1=O	0	0	0	74	?
CN1CCN(CC(=O)N2CCn3c4c(c5cc(C6CCCCC6)ccc53)CCCC42)CC1 (stereo not given)	-	0	0	101	0
CCC(c1nnc(SCC(=O)Nc2ccc(C(C)=O)cc2)n1C1CCCCC1)N(C)C (stereo not given)	-	0	0	61	0
Cc1ccc(N(C(=O)c2ccc(Br)o2)C2C=CS(=O)(=O)C2)cc1 (stereo not given)	-	0	0	0	0
CC/C(=N\NC(=S)Nc1cc(C)ccc1C)c1ccc(OC(F)F)cc1	-	0	0	74	0
O=C(NC1CCCC1)C(c1ccncc1)N(Cc1ccccc1)C(=O)c1ccc(-c2ccccc2)[nH]1 (stereo not given)	0	0	0	97	0
COC1=C(c2ccccc2)C(=O)c2ccccc2C1=O	0	0	0	0	0
Fc1ccc(Nc2ccnc(Nc3ccc(F)cc3)n2)cc1	0	0	0	95	0
COc1ccc(NS(=O)(=O)c2ccc(OC)c(N(C)S(=O)(=O)c3ccc(Cl)cc3)c2)cc1	0	0	0	100	0
COc1ccc(NC(=O)N(Cc2cc3cc(OC)ccc3[nH]c2=O)CC2CCCO2)cc1 (stereo not given)	0	0	0	0	0
CC1CC(C)CN(Cc2nc(N)nc(Nc3ccc4ccccc4c3)n2)C1 (stereo not given)	0	0	46	95	0
CN(C)CCCN(C(=O)COc1ccccc1)c1nc2ccc(Cl)cc2s1	0	0	0	0	0
COc1ccc(Nc2nc(C(=O)N3CCc4ccccc4C3)cs2)cc1	0	0	0	0	0
COc1cccc(-c2nnc(SC(C(=O)c3c[nH]c4ccccc34)c3ccccc3)n2C)c1 (stereo not given)	-	0	0	98.1	0
COc1ccccc1/C=C/C(=O)c1ccc(NC(C)=O)cc1	0	0	0	99.7	0
SMILES	bCat nuc transl	Dynein transport	MT stabilize HCS	L major viab	HSV augment
CCOc1ccc(/C=N/NC(=O)c2ccc(Cn3cc(Br)cn3)o2)cc1	0	0	0	59	0
COc1ccc(C(=O)Sc2ccc(Cl)cc2)cc1OC	0	0	0	54	-
Nc1c(C(=O)NCc2ccccc2)nnn1Cc1ccc(F)cc1	0	0	0	0	0
CCNC(=S)Nc1ccc(OCC)cc1	0	0	0	65.3	0
CN(C)CCCn1c(NCc2ccc3c(c2)OCO3)nc2ccccc21	-	0	0	66	0
CC(C)CCN1CCN(C2CCN(c3ccccc3)CC2)CC1CCO (stereo not given)	0	0	0	89.0	0
C=CCN(C(=O)CSC1=NC(=O)CN1C(C)=O)c1nc(C)c(-c2ccccc2)s1	0	0	0	89	0
CCOC(=O)C1=C(C)N(CC(C)C)C(=O)/C1=C\c1ccc(OCC(=O)Nc2ccccc2)cc1	0	0	0	81.1	0
COc1ccc2[nH]c(C(=O)N(Cc3ccccn3)Cc3ccccn3)cc2c1	0	0	-	-	0
C=CCOC(=O)C1=C(C)Nc2[nH]c(=O)[nH]c(=O)c2C1c1cccc(OC)c1 (stereo not given)	0	0	0	0	0
